Experimental data taken from ChEMBL document CHEMBL3232719 (J Med Chem, 2014).
Calls of active or inactive are those of the source. The rule behind the calls is not given here.

Key:
26S proteasome [1] = assay: Inhibition of chymotrypsin-like activity of human 20S proteasome using Suc-LLVY-AMC as substrate; type: protein-complex assay
26S proteasome [2] = assay: Inhibition of caspase-like activity of human 20S proteasome using Ac-nLPnLD-AMC as substrate; type: protein-complex assay
26S proteasome [3] = assay: Inhibition of trypsin-like activity of human 20S proteasome using Ac-RLR-AMC as substrate; type: protein-complex assay
HCT-116 [4] = assay: Inhibition of human HCT116 cell growth; type: functional, cell-based
[5] = biological target: T1, Lysosomal protective protein (Homo sapiens, UniProt P10619); assay: Inhibition of recombinant cathepsin A (unknown origin) using Mca-Arg-Pro-Pro-Gly-Phe-Ser-Ala-Phe-Lys(Dnp)-OH as substrate incubated with enzyme for 5 mins prior to substrate challenge for 2 hrs by spectrofluorometer analysis
T1 sequence (P10619 whole entry): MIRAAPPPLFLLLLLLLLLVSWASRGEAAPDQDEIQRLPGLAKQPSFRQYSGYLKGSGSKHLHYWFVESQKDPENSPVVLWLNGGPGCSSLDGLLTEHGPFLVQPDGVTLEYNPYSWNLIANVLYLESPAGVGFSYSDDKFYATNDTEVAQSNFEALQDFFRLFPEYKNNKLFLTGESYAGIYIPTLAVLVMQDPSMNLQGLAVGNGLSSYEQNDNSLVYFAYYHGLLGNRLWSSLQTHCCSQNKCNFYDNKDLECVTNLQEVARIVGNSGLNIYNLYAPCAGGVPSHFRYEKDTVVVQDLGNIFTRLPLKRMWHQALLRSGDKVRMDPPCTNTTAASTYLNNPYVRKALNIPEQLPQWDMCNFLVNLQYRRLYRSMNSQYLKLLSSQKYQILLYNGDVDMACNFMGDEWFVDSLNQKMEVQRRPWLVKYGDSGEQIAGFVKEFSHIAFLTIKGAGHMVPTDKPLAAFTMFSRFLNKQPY

Cathepsin B = Cathepsin B (Homo sapiens, UniProt P07858); assay: Inhibition of recombinant cathepsin B (unknown origin) using Z-Leu-Arg-AMC as substrate by spectrofluorometer analysis
Cathepsin G = biological target: T2, Cathepsin G (Homo sapiens, UniProt P08311); assay: Inhibition of recombinant cathepsin G (unknown origin) using Suc-Ala-Ala-Pro-Phe-AMC as substrate by spectrofluorometer analysis
T2 sequence (P08311 whole entry): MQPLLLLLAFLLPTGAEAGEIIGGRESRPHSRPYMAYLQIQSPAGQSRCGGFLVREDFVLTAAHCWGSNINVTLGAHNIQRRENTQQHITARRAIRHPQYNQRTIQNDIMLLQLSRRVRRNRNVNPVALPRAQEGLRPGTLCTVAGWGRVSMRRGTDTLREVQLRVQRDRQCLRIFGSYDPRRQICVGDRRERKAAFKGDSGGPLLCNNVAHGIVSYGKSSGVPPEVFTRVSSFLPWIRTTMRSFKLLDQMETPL

HCT-116 [6] = assay: Cell cycle arrest in human HCT116 cells assessed as accumulation at G1 phase at 100 nM after 24 hrs by propidium iodide staining based flow cytometry (reference value: 35.6%); type: functional
HCT-116 [7] = assay: Cell cycle arrest in human HCT116 cells assessed as accumulation at S phase at 100 nM after 24 hrs by propidium iodide staining based flow cytometry (reference value: 45.3%); type: functional
HCT-116 [8] = assay: Cell cycle arrest in human HCT116 cells assessed as accumulation at G2/M phase at 100 nM after 24 hrs by propidium iodide staining based flow cytometry (reference value: 19.1%); type: functional
[9] = biological target: T3, Proteasome subunit beta type-8 (Homo sapiens, UniProt P28062); assay: Inhibition of beta5i subunit of immunoproteasome (unknown origin) by active-site ELISA
T3 sequence (P28062 whole entry): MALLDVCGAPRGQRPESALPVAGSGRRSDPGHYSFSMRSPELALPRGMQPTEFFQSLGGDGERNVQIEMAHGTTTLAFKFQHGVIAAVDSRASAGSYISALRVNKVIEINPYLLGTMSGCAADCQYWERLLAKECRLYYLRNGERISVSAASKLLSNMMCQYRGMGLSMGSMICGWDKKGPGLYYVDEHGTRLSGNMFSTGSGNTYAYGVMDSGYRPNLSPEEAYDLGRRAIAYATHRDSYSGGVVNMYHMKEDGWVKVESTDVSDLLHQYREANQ

HCT-116 [10] = assay: Induction of apoptosis in human HCT116 cells assessed as increase in p53 expression by immunoblot analysis; type: functional, cell-based
Method in brief: (§1)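 HCT116 cells were treated with compound or DMSO vehicle. Lysates were immunoblotted for p53 accumulation and for cleaved PARP as the apoptosis marker.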

HCT-116 [11] = assay: Induction of apoptosis in human HCT116 cells assessed as increase in PARP cleavage by immunoblot analysis; type: functional, cell-based; method in brief: as §1
[12] = biological target: T4, Proteasome Macropain subunit MB1 (Homo sapiens, UniProt P28074); assay: Inhibition of beta5 subunit of constitutive proteasome (unknown origin) by active-site ELISA
T4 sequence (P28074 whole entry): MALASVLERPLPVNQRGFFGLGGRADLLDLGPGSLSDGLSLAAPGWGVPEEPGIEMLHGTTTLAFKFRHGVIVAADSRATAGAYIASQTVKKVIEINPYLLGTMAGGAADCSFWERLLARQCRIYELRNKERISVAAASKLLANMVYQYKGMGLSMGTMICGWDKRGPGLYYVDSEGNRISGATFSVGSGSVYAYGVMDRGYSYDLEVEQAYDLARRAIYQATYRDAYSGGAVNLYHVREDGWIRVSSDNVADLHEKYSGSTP

[13] = biological target: T5, Proteasome Macropain subunit MB1 (Homo sapiens) (UniProt P28074); assay: Binding affinity to beta5 subunit of 20S proteasome (unknown origin) assessed as dissociation half-life
T5 sequence (whole entry): T4 sequence (P28074 whole entry)
Method in brief: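 Human 20S proteasome was preincubated with inhibitor. Chymotrypsin-like activity was then measured before and after removal of free inhibitor by dialysis (wash-out), with reference reversible and irreversible inhibitors run alongside.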

[14] = Inhibition of caspase-like activity of proteasome (unknown origin); set-up: species or system Homo sapiens

SMILES	IC50 (26S proteasome [1]) [nM]	IC50 (26S proteasome [2]) [nM]	IC50 (26S proteasome [3]) [nM]	IC50 (HCT-116 [4]) [nM]	also measured
CC(C)C[C@H](NC(=O)[C@H](CC(=O)NCCC(COCc1ccccc1)COCc1ccccc1)NC(=O)c1cccc(-c2ccccc2)n1)B1O[C@@H]2C[C@@H]3C[C@@H](C3(C)C)[C@]2(C)O1	7.5	1000	> 10000	260	
CC(C)C[C@H](NC(=O)[C@H](CC(=O)NCCC(COCc1ccccc1)COCc1ccccc1)NC(=O)c1ccccc1)B1O[C@@H]2C[C@@H]3C[C@@H](C3(C)C)[C@]2(C)O1	7.8	130	2700	60	
CC(C)C[C@H](NC(=O)[C@H](Cc1ccccc1)NC(=O)c1cnccn1)B(O)O [BORTEZOMIB]				5	IC50 [5]: 9.2 µM; IC50 (Cathepsin B): > 30 µM; IC50 (Cathepsin G): 3.1 µM; Activity (HCT-116 [6]): 3%; Activity (HCT-116 [7]): 21%; Activity (HCT-116 [8]): 76%
CC(C)C[C@H](NC(=O)[C@H](CCc1ccccc1)NC(=O)CN1CCOCC1)C(=O)N[C@@H](Cc1ccccc1)C(=O)N[C@@H](CC(C)C)C(=O)[C@@]1(C)CO1 [CARFILZOMIB]					IC50 [5]: > 30 µM; IC50 (Cathepsin B): 11 µM; IC50 (Cathepsin G): > 30 µM
CC(=O)N[C@@H](CC(=O)NCC(COCc1ccccc1)COCc1ccccc1)C(=O)N[C@@H](CC(C)C)B(O)O	7.7			79.6	
CC(C)C[C@H](NC(=O)[C@H](CC(=O)NCCC(COCc1ccccc1)COCc1ccccc1)NC(=O)c1cc(Cl)ccc1Cl)B1O[C@@H]2C[C@@H]3C[C@@H](C3(C)C)[C@]2(C)O1	5.9	250	> 10000	140	
CC(=O)N[C@@H](CC(=O)NCCC(COCc1ccccc1)COCc1ccccc1)C(=O)N[C@@H](CC(C)C)B1O[C@@H]2C[C@@H]3C[C@@H](C3(C)C)[C@]2(C)O1	2.7	150	2700	31.8	IC50 [9]: 31 nM; IC50 [5]: > 30 µM; IC50 (Cathepsin B): > 30 µM; IC50 (Cathepsin G): > 30 µM; Activity (HCT-116 [6]): 3.2%; Activity (HCT-116 [7]): 25.1%; Activity (HCT-116 [8]): 71.7%; Activity (HCT-116 [10]): Active; Activity (HCT-116 [11]): Active; IC50 [12]: 140 nM
CC(=O)N[C@@H](CCC(=O)NCC(COCc1ccccc1)COCc1ccccc1)C(=O)N[C@@H](CC(C)C)B1O[C@@H]2C[C@@H]3C[C@@H](C3(C)C)[C@]2(C)O1	5.1	75	2400	63.6	
CC(=O)N[C@@H](CCC(=O)NCCCC(COCc1ccccc1)COCc1ccccc1)C(=O)N[C@@H](CC(C)C)B1O[C@@H]2C[C@@H]3C[C@@H](C3(C)C)[C@]2(C)O1	4.1	46	3000	67.2	
CC(C)C[C@H](NC(=O)CNC(=O)c1cc(Cl)ccc1Cl)B1OC(=O)CC(CC(=O)O)(C(=O)O)O1 (stereo partly drawn)					T1/2 [13]: 18 min
CC[C@H](C)[C@@H]1C(=O)O[C@H]1C(=O)NCCC(COCc1ccccc1)COCc1ccccc1	29			> 10000	
CNC(=O)C[C@H](NC(C)=O)C(=O)N[C@@H](CC(C)C)B1O[C@@H]2C[C@@H]3C[C@@H](C3(C)C)[C@]2(C)O1	54	500	> 10000	2500	
CC(=O)N[C@@H](CCC(=O)NCCC(COCc1ccccc1)COCc1ccccc1)C(=O)N[C@@H](CC(C)C)B1O[C@@H]2C[C@@H]3C[C@@H](C3(C)C)[C@]2(C)O1	5.7	76	2500	110	
CC[C@H](C)[C@@H]1C(=O)O[C@H]1C(=O)N[C@H]1C[C@H]1C[C@H](NC(=O)[C@H](C)N)C(=O)O [BELACTOSIN A]	1400				
CC(C)C[C@H](NC(=O)[C@@H](NC(=O)c1cccc(-c2ccccc2)n1)[C@@H](C)O)B(O)O [DELANZOMIB]					IC50 [14]: 70 nM
CC[C@H](C)[C@@H]1C(=O)O[C@H]1C(=O)N[C@H]1C[C@@H]1C[C@@H](CCc1ccccc1)NC(=O)[C@H](C)NC(=O)OCc1ccccc1	5.7			1820	
CC(=O)N[C@@H](CC(=O)NCCCC(COCc1ccccc1)COCc1ccccc1)C(=O)N[C@@H](CC(C)C)B1O[C@@H]2C[C@@H]3C[C@@H](C3(C)C)[C@]2(C)O1	4.1	120	2700	43	
CC(=O)N[C@@H](CSC(=O)[C@]1([C@@H](O)C(C)C)NC(=O)[C@H](C)[C@@H]1O)C(=O)O [LACTACYSTIN]					IC50 [9]: > 3000 nM
CC(=O)N[C@@H](CC(=O)NCCCCOCc1ccccc1)C(=O)N[C@@H](CC(C)C)B1O[C@@H]2C[C@@H]3C[C@@H](C3(C)C)[C@]2(C)O1	4.8	170	2170	130	IC50 [9]: 59 nM; IC50 [5]: > 30 µM; IC50 (Cathepsin B): > 30 µM; IC50 (Cathepsin G): > 30 µM; Activity (HCT-116 [6]): 22.9%; Activity (HCT-116 [7]): 26.6%; Activity (HCT-116 [8]): 50.5%; Activity (HCT-116 [10]): Active; Activity (HCT-116 [11]): Active; IC50 [12]: 280 nM
CC(C)C[C@H](NC(=O)[C@H](CC(=O)NCCC(COCc1ccccc1)COCc1ccccc1)NC(=O)c1cnccn1)B1O[C@@H]2C[C@@H]3C[C@@H](C3(C)C)[C@]2(C)O1	7.1	210	3300	45	
CC(=O)N[C@@H](CC(=O)NCC(COCc1ccccc1)COCc1ccccc1)C(=O)N[C@@H](CC(C)C)B1O[C@@H]2C[C@@H]3C[C@@H](C3(C)C)[C@]2(C)O1	3.9	140	1100	45.4	
